Compounds with a hit are over-represented: about 2% of the library has one in this group of screens.
Dynein cargo inh – inhibitors of GR-EGFP nuclear translocation, primary screen, dynein cargo transport inhibitor project, imaging, high-content, 3617.4 mouse cells; 0.47% of 220,000 active; test concentration mostly 20 µM; stimulated with dexamethasone, 1 µM; active compounds read low; z-score, hits read low;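 active = plate z-score of nuclear minus cytoplasmic receptor signal below a set negative limit, without overly bright fluorescence or cell loss, cut at about -3.5 in these data, passing the limit was not always enough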;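 also: z-score of nuclear minus cytoplasmic ring GR-EGFP intensity difference per well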
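Buffer or medium: tet-free, stripped-serum medium; reagent: dexamethasone at 1.0 µM final, 30 min; incubation: 48 h induction, 1 h compound, 30 min dex at 37 °C; measured by: formaldehyde fixation, Hoechst nuclear stain, 10x automated fluorescence imaging; read-out: nuclear-to-cytoplasmic GR-EGFP distribution per well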
Insulin prom inh – inhibitors of insulin promoter-driven GFP, primary screen, imaging, TRM-6 cells, eGFP reporter, cell count; reporter expression induced with tamoxifen; inhibition, % at 2 µM; 0.9% of 130,000 active;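 active = inhibition above the mean plus 3 SD, with well images judged a real hit on visual review, cut at about 60% in these data, passing the limit was not always enough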
Autophagy mod – autophagy modulators in MEF cells, primary screen, imaging, high-content, MEF GFP-LC3. 0.98% of 190,000 active. MEF GFP-LC3 puncta imaging; test concentration mostly 10 µM. calls only at 10 µM (by protocol);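 active = percentage of spot-positive cells more than 3 SD above its plate mean, without a fluorescence outlier flag or 80% toxicity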;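 also: spot-positive cell cutoff set from DMSO-treated cells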
Ins promoter up – insulin promoter activators in MIN6 cells, imaging, high-content screening, mouse beta cells; MIN6 insulin promoter-GFP reporter; active compounds read high; z-score at 5 µM; 0.3% of 190,000 active;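 active = z-score above 3 at 5 µM with at least 500 cells counted in the well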
* hit, by the source's call.

What do the screens show for `CC1CCN(CCCNC(=O)c2ccc(CSCc3cccc(Cl)c3)o2)CC1`?
Dynein cargo inh: -0.25; Insulin prom inh: -25; Autophagy mod: active; Ins promoter up: -0.74

How did COc1ccc(/C=C(\C#N)C(=O)C(C)(C)n2cncn2)cc1 do in these assays?
Dynein cargo inh: -0.48; Insulin prom inh: -38; Autophagy mod: inactive

Results for Cc1occc1C(=O)Nc1nnc(-c2cccs2)s1 ?
Dynein cargo inh: -0.24; Autophagy mod: inactive; Ins promoter up: -0.56

Results for CN(C)c1nc(NC(C)(C)C)nc(SCC(=O)Nc2ccccc2)n1 ?
Dynein cargo inh: -0.65; Insulin prom inh: 80*; Autophagy mod: inactive; Ins promoter up: -0.07

What do the screens show for `O=C(Nc1ccccc1Cl)OCc1cncs1`?
Dynein cargo inh: -0.022; Insulin prom inh: 67*; Autophagy mod: inactive; Ins promoter up: -1.2

Results for O=C(Cn1cnc2c(nnn2Cc2ccccc2)c1=O)NCC1CCCO1 (stereo not drawn) ?
Dynein cargo inh: 2.5; Insulin prom inh: -50; Autophagy mod: inactive; Ins promoter up: 0.29

How did COc1cccc(/C=N/NC(=O)NC2CCCCC2)c1O do in these assays?
Dynein cargo inh: -0.36; Ins promoter up: 0.15

What do the screens show for `CCOc1ccc(NC(=O)Cn2c(=O)oc3ccccc32)cc1`?
Dynein cargo inh: 0.062; Insulin prom inh: 7; Autophagy mod: inactive; Ins promoter up: 3.6*

What do the screens show for `CC(C(=O)NCC1CCCO1)n1cc([N+](=O)[O-])cn1` (stereo not drawn)?
Dynein cargo inh: -0.61; Insulin prom inh: 12; Autophagy mod: inactive; Ins promoter up: -1.2

What do the screens show for `COc1ccc(/C=C/C(=O)c2ccc(C)c([N+](=O)[O-])c2)cc1O`?
Dynein cargo inh: -0.19; Autophagy mod: inactive; Ins promoter up: 2.2

What do the screens show for `CCOc1ccc(C2CC(c3c(O)c4ccccc4oc3=O)=NN2c2ccccc2)cc1OC` (stereo not drawn)?
Dynein cargo inh: -3.3; Insulin prom inh: -338; Autophagy mod: active

What do the screens show for `O=c1c2cccnc2[nH]c(=S)n1CCCN1CCN(c2ccccc2F)CC1`?
Dynein cargo inh: 3.6; Autophagy mod: active; Ins promoter up: -0.75

How did Cc1cnc(NC(=O)CN2CCN(c3ccccn3)CC2)s1 do in these assays?
Dynein cargo inh: -0.14; Insulin prom inh: -10; Autophagy mod: inactive; Ins promoter up: 3.1*

Results for Cc1onc(-c2ccccc2)c1C(=O)Nc1ccc(S(=O)(=O)NC(C)(C)C)cc1 ?
Dynein cargo inh: -0.32; Autophagy mod: inactive; Ins promoter up: 0.28

Results for CN(C)CCCN=Cc1c(O)n(Cc2ccc3c(c2)OCO3)c(=O)c2ccccc12 ?
Dynein cargo inh: -0.99; Autophagy mod: active; Ins promoter up: -0.58

How did Cc1nc(NCCc2ccccc2)c2oc3ccccc3c2n1 do in these assays?
Dynein cargo inh: -1.2; Insulin prom inh: 69*; Autophagy mod: inactive; Ins promoter up: -2.4

How did C=CCNC(=S)Nc1sc2c(c1C(=O)OCC)CCN(C(=O)OCC)C2 do in these assays?
Dynein cargo inh: 1.2; Insulin prom inh: -8; Autophagy mod: inactive; Ins promoter up: 0.02

What do the screens show for `Cc1occc1C(=O)Nc1c(F)c(F)c(F)c(F)c1F`?
Dynein cargo inh: -0.21; Insulin prom inh: -27; Autophagy mod: inactive

How did Cc1c(Cc2ccccc2)sc(NC(=O)/C=C/c2cccc3ccccc23)c1C(N)=O do in these assays?
Dynein cargo inh: -1.1; Autophagy mod: active; Ins promoter up: -0.39

How did CC(=O)c1ccccc1OC(=O)CCN1C(=O)c2ccccc2C1=O do in these assays?
Dynein cargo inh: 0.0097; Autophagy mod: inactive; Ins promoter up: 0.87

How did C=CCSc1nc2ccsc2c(=O)n1-c1cccnc1 do in these assays?
Dynein cargo inh: 0.47; Autophagy mod: inactive; Ins promoter up: -0.08

Results for c1cc2c(cc1C1CCCCC1)c1c3n2CCCNC3CCC1 (stereo not drawn) ?
Dynein cargo inh: -5.8; Insulin prom inh: -67; Autophagy mod: active; Ins promoter up: inconclusive

What do the screens show for `CCOC(=O)N1CCN(C(=O)CCSCCc2ccncc2)CC1`?
Dynein cargo inh: -0.53; Insulin prom inh: 79*; Autophagy mod: inactive; Ins promoter up: -1.1

What do the screens show for `S=c1[nH]nc(-c2ccccc2)n1CC1CCCO1` (stereo not drawn)?
Dynein cargo inh: 1.1; Insulin prom inh: 32; Autophagy mod: inactive; Ins promoter up: 3.1*

Results for CCC(C)(C)NC(=O)CN(CCc1cccc(C)c1)C(=O)c1csnn1 ?
Dynein cargo inh: -0.8; Autophagy mod: inactive; Ins promoter up: 0.04
